Assay results taken from article PMC6245472 (Molecules, 2008).

Columns and labels:
[1] = tested on: Plasmodium falciparum 3D7 strain (CQ-sensitive); assay: P. falciparum in vitro parasite growth inhibition; type: cell-based
Procedure, shortened: (§1)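 Asynchronous culture (65–75% rings, 0.5% parasitemia, 2.5% hematocrit) in RPMI 1640/0.5% Albumax II/5 µM hypoxanthine. Triplicate 3-fold dilutions, 10.0–0.0412 µg/mL, DMSO ≤0.01% final. 37 °C, 5% CO2, 24 h, then [3H]hypoxanthine 0.2 µCi/well for a further 24 h. Plates frozen, harvested, scintillation-counted. IC50 curve-fitted, mean of independent experiments. SI = KB IC50 (72 h, Alamar Blue)/parasite IC50. RI from K1 and 3D7 IC50s.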

[2] = tested on: Plasmodium falciparum K1 strain (CQ-resistant); assay: P. falciparum in vitro parasite growth inhibition; type: cell-based; settings: for RI (K1/3D7) Resistance Index: ratio of K1 and 3D7 IC50
Procedure, shortened: as §1

`CCN(CC)CCCC(C)Nc1ccnc2cc(Cl)ccc12` (stereo not drawn) [CQ, Chloroquine diphosphate] was tested, and the “SI 3D7 Selectivity Index” value ([1]; (KB IC50)/(3D7 IC50)) was 8150, the IC50 ([1]; Plasmodium falciparum, 3D7, read-out: 3D7 IC50) was 13.5 nM and the “SI K1 Selectivity Index” value ([2]; (KB IC50)/(K1 IC50)) was 161. For the same compound, the IC50 ([2]; Plasmodium falciparum, K1, read-out: K1 IC50) was 682 nM, the “RI (K1/3D7) Resistance Index” value [2] was 50.52 and the “RI (K1/3D7) Resistance Index” value ([2]; listed as chloroquine) was 50.
